The entries come from a sample that favours hits as a whole.
T cruzi growth-1 – blocks T. cruzi growth in NIH3T3 culture; T. cruzi beta-gal in NIH3T3, GalScreen luminescence, 90 h; inhibition, % at 8.34 µM; hit rate 5.9% among 77,000; AID 624255;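 active = mean inhibition above about 93%, with at least 55% of replicates each passing it, limit read from the data, passing the limit was not always enough; inconclusive = only one of those two conditions holds; inactive = neither condition holds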
IDH1 mut inh – blocks human IDH1 R132H reductase activity. hit rate 0.18% among 70,000. O75874. diaphorase/resazurin fluorescence, 60 min. inhibition, % at 10 µM; in the data active = inhibition above about 34%; inconclusive = no clear call, values can overlap the other calls; inactive = below about 11%;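 note: 0% = DMSO and 100% = no enzyme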
Target sequence (O75874 whole entry R132H): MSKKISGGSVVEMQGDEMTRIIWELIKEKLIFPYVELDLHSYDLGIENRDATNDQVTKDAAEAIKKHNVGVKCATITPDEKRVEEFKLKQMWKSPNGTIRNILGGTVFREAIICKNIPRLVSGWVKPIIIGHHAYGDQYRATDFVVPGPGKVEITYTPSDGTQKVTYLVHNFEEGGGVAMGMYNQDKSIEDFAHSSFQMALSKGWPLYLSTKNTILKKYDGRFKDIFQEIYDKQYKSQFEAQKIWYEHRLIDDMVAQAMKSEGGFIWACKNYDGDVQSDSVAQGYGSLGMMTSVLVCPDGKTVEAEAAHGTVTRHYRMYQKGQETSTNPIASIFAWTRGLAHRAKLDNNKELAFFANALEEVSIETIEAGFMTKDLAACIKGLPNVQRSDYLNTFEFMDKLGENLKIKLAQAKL
GASC1 inh – KDM4C (human) demethylase inhibition; inhibition, % at 12.5 µM; hit rate 0.15% among 96,000; AID 720574; GST-KDM4C 2-372, H3K9me3 peptide, LANCE TR-FRET;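 active = mean replicate inhibition above about 25%, with at least 55% of replicates also reaching it, limit read from the data, passing the limit was not always enough; inconclusive = only one of those two conditions met; inactive = neither condition met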
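material = GST-tagged GASC-1 (JMJD2C) catalytic fragment, aa 2-372 | amount = enzyme final amount 10 nM | medium = HEPES buffer, pH 7.5, plus ascorbate | also added = H3K9me3 peptide substrate, Fe(II), 2-oxoglutarate | dosing = single dose | times = 30 min demethylation and 1 h detection at room temperature | detection = LANCE TR-FRET | read-out basis = Fall in 671/618 emission ratio as inhibition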
T cruzi growth-2 – inhibitors of T. cruzi proliferation; hit rate 72% among 5,600; inhibition, % at 8.35 µM; T. cruzi beta-gal in NIH3T3, GalScreen luminescence, 90 h; AID 651739; shares compounds with T cruzi growth-1;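 active = mean replicate inhibition above about 95% and at least 55% of replicates individually reaching it, limit read from the data; inconclusive = only one of the two criteria is met; inactive = neither criterion is met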
T cruzi growth-3 – Trypanosoma cruzi proliferation inhibition | shares compounds with T cruzi growth-1 | T. cruzi beta-gal in NIH3T3, GalScreen luminescence, 90 h | inhibition, % at 2.09 µM | hit rate 21% among 5,600;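 active = mean inhibition above about 95%, with at least 55% of replicates also reaching it, limit read from the data; inconclusive = meets just one of the two conditions; inactive = meets neither condition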;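 note: plate controls were neutral control median for no effect and positive control median for full effect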
NIH3T3 tox – cytotoxicity in mouse NIH/3T3 fibroblasts | cytotoxicity (signal decrease), % at 8.35 µM | NIH/3T3 viability, CellTiter-Glo ATP luminescence, 90 h | shares compounds with T cruzi growth-1 | hit rate 14% among 5,600;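 active = mean signal decrease across replicates above about 35% based on untreated-well scatter, with enough replicates individually passing, limit read from the data; inconclusive = no rule stated though some were filed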;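 note: 0% = median of neutral control wells and 100% = median of positive control wells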
NIH3T3 tox 2 – kills mouse NIH/3T3 fibroblasts. hit rate 56% among 5,600. shares compounds with T cruzi growth-1. AID 651744. inhibition, % at 24.9 µM. NIH/3T3 viability, CellTiter-Glo ATP luminescence, 90 h;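 active = mean loss of cell viability signal at or above a set limit, and enough replicates individually reaching it; inconclusive = meets only the mean limit or only the replicate share; inactive = meets neither condition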;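 note: 0% = median of neutral control wells and 100% = median of positive control wells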
The depositor's hits bear a star; ? = inconclusive; nt = not tested or not shown.

SMILES	T cruzi growth-1	IDH1 mut inh	GASC1 inh	T cruzi growth-2	T cruzi growth-3	NIH3T3 tox	NIH3T3 tox 2
CO[C@@H]1CN(C)C(=O)c2ccc(NC(=O)c3nc4ccccc4s3)cc2OC[C@@H](C)N(Cc2cccnc2)C[C@@H]1C	102*	nt	2	109*	?	-17	43*
C[C@@H]1CN([C@H](C)CO)S(=O)(=O)c2ccc(-c3cccc(C#N)c3)cc2O[C@H]1CN(C)C(=O)C1CC1	76	0	0	nt	nt	nt	nt
C[C@@H]1CN([C@H](C)CO)C(=O)c2cccc(NC(=O)c3ccncc3)c2O[C@H]1CN(C)Cc1ccc2c(c1)OCO2	98*	3	-2	91	74	23	25
CO[C@@H](CN(C)S(=O)(=O)c1cccc(Cl)c1)[C@H](C)CN([C@@H](C)CO)S(=O)(=O)c1cccc(Cl)c1	110*	-1	0	93	38	49*	72*
CCC(=O)NC[C@@H]1[C@@H](c2ccc(-c3cccc(F)c3)cc2)[C@H](CO)N1C(=O)CC	92	nt	-1	nt	nt	nt	nt
C[C@@H]1CN([C@H](C)CO)S(=O)(=O)c2ccc(/C=C/c3ccccc3)cc2O[C@@H]1CN(C)C(=O)Nc1cc(F)ccc1F	nt	-3	0	nt	nt	nt	nt
C[C@H](CO)N1C[C@H](C)[C@@H](CN(C)Cc2ccc3c(c2)OCO3)OCCCC[C@H](C)Oc2ccc(NC(=O)Nc3cccc4ccccc34)cc2C1=O	?	nt	-1	103*	111*	33	42*
N#Cc1cc2c(nc1SCC(=O)Nc1ccc(Cl)cc1)CCCCCC2	nt	0	nt	nt	nt	nt	nt
C[C@@H]1CN([C@@H](C)CO)C(=O)c2cccc(NC(=O)Nc3ccc(C(F)(F)F)cc3)c2O[C@@H]1CN(C)Cc1ccc(Cl)c(Cl)c1	?	1	7	108*	60	5	100*
C[C@@H]1CCCCO[C@@H](CN(C)S(=O)(=O)c2ccc(Cl)cc2)[C@H](C)CN([C@H](C)CO)C(=O)c2cc(NC(=O)Nc3ccc(C(F)(F)F)cc3)ccc2O1	70	nt	2	nt	nt	nt	nt
C[C@@H]1CN([C@@H](C)CO)C(=O)c2cc(NS(=O)(=O)c3ccc(F)cc3)ccc2O[C@@H](C)CCCCO[C@H]1CN(C)S(=O)(=O)c1ccc(Cl)cc1	106	0	0	nt	nt	nt	nt
COc1ccc([N+](=O)[O-])c(NC(=O)c2cnn3c(C(F)F)cc(-c4ccc(C)cc4)nc23)c1	nt	0	nt	nt	nt	nt	nt
Cc1ccc(S(=O)(=O)N2C(=O)CCC2C(=O)Nc2ccc(Cl)c(Cl)c2)cc1 (stereo unspecified)	nt	-1	nt	nt	nt	nt	nt
C[C@@H]1CCCCO[C@@H](CN(C)Cc2ccc(C(F)(F)F)cc2)[C@H](C)CN([C@@H](C)CO)C(=O)c2cc(NC(=O)Nc3cccc4ccccc34)ccc2O1	123*	1	-3	111*	110*	2	8
CCc1c(O)nc(SC(C)C(=O)Nc2cccc(Cl)c2)[nH]c1=O (stereo unspecified)	nt	2	nt	nt	nt	nt	nt
COc1cc(Br)cc(/C=N/NC(=O)c2ccc(C(=O)NO)cc2)c1O	nt	0	nt	nt	nt	nt	nt
COc1ccccc1NC(=O)N1CCCCN2[C@@H](CO)[C@@H](c3ccc(-c4ccc(C)cc4)cc3)[C@@H]2C1	94	nt	12	nt	nt	nt	nt
Cc1cccc(S(=O)(=O)N2C[C@H](O)COC[C@@H]3O[C@H](CC(=O)Nc4ccc(-c5ccccc5)cc4)CC[C@H]32)c1	112*	nt	0	102*	107*	10	16
CC(C)NC(=O)N(C)C[C@H]1Oc2cc(-c3ccncc3)ccc2S(=O)(=O)N([C@@H](C)CO)C[C@H]1C	?	1	-2	64	-14	6	20
COc1ccc(S(=O)(=O)N(C)C[C@H]2OCCCC[C@H](C)Oc3ccc(NS(=O)(=O)c4ccc(C)cc4)cc3C(=O)N([C@H](C)CO)C[C@H]2C)cc1	?	nt	-1	107*	93	-7	12
C[C@@H]1CCCCO[C@@H](CN(C)S(=O)(=O)c2ccc(Cl)cc2)[C@H](C)CN([C@H](C)CO)C(=O)c2cc(NC(=O)Nc3ccc4c(c3)OCO4)ccc2O1	106*	nt	-1	106*	112*	9	-6
CC(CN1CCCCC1)NC(=O)c1cc(-c2ccccn2)nc2ccc(Br)cc12 (stereo unspecified)	nt	0	nt	nt	nt	nt	nt
COc1ccc(S(=O)(=O)Nc2ccc3c(c2)CC(=O)N([C@@H](C)CO)C[C@@H](C)[C@H](CN(C)Cc2ccc4c(c2)OCO4)O3)cc1	113*	0	0	109*	85	19	23

Screens: PubChem BioAssay, Broad Institute
